In ChEMBL document CHEMBL5724801, “EUbOPEN Chemogenomics Library - Multiplex” (2024):
Where “and” joins values, the source holds several entries; their conditions need not be identical. Equal values may be shown once.

Test system: Fibroblast
Assay: Multiplex assay against human fibroblast
Format: toxicity, cell-based
Procedure, shortened: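 Live cells were stained at seeding with Hoechst33342, BioTracker Green Microtubule Cytoskeleton Dye, MitoTracker Red and Annexin V Alexa Fluor 680, then imaged on a CQ1 microscope at 37°C and 5% CO2 after compound addition. CellPathfinder machine-learning gating split cells into Hoechst high-intensity objects or normal cells. Normal cells were split into healthy, pyknosed or fragmented nuclei, and pyknosed cells into mitotic or apoptotic. Tubulin, mitochondrial-mass and membrane-permeability phenotypes are per cents of healthy-nucleus cells.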

[1] = 12 h, 1 µM, compound concentration 1 uM
[2] = 12 h, 10 µM, compound concentration 10 uM
[3] = 24 h, 1 µM, compound concentration 1 uM
[4] = 24 h, 10 µM, compound concentration 10 uM
[5] = 48 h, 1 µM, compound concentration 1 uM
[6] = 48 h, 10 µM, compound concentration 10 uM

S=c1[nH]nc(-c2cccs2)n1-c1ccccc1
Population Apoptotic (%) [1]: 10.45% and 27.27%
Population Fragmented Nuclei (%) [1]: 8.13% and 2.86%
Population Healthy Nuclei (%) [1]: 59.81% and 84.57%
Population Hoechst High Intensity Objects (%) [1]: 0%
Population Membrane Permeable-Phenotype (%) [1]: 2.4% and 4.05%
Population Mitochondria Different-Phenotype (%) [1]: 10.4% and 6.76%
Population Mitotic Cells (%) [1]: 89.55% and 72.73%
Population Normal (%) [1]: 100%
Population Pyknosed Nuclei (%) [1]: 32.06% and 12.57%
Population Tubulin-Different-Phenotype (%) [1]: 13.6% and 28.38%
Total Cell Count [1]: 209 and 175
Population Apoptotic (%) [2]: 17.07% and 26.67%
Population Healthy Nuclei (%) [2]: 62.62% and 78.84%
Population Hoechst High Intensity Objects (%) [2]: 0%
Population Membrane Permeable-Phenotype (%) [2]: 5.97% and 4.03%
Population Mitochondria Different-Phenotype (%) [2]: 8.21% and 11.41%
Population Mitotic Cells (%) [2]: 82.93% and 73.33%
Population Normal (%) [2]: 100%
Population Pyknosed Nuclei (%) [2]: 19.16% and 15.87%
Population Tubulin-Different-Phenotype (%) [2]: 14.18% and 20.13%
Total Cell Count [2]: 214 and 189
Population Fragmented Nuclei (%) [3]: 7.76% and 4%
Population Healthy Nuclei (%) [3]: 78.88% and 84%
Population Hoechst High Intensity Objects (%) [3]: 0%
Population Membrane Permeable-Phenotype (%) [3]: 3.28% and 2.04%
Population Mitochondria Different-Phenotype (%) [3]: 4.92% and 4.76%
Population Mitotic Cells (%) [3]: 93.55% and 76.19%
Population Normal (%) [3]: 100%
Population Pyknosed Nuclei (%) [3]: 13.36% and 12%
Population Tubulin-Different-Phenotype (%) [3]: 8.2% and 19.05%
Total Cell Count [3]: 232 and 175
Population Apoptotic (%) [4]: 16.22% and 35.71%
Population Fragmented Nuclei (%) [4]: 14.71% and 5.24%
Population Healthy Nuclei (%) [4]: 69.75% and 80.1%
Population Hoechst High Intensity Objects (%) [4]: 0%
Population Membrane Permeable-Phenotype (%) [4]: 3.61% and 5.88%
Population Mitochondria Different-Phenotype (%) [4]: 4.22% and 5.23%
Population Mitotic Cells (%) [4]: 83.78% and 64.29%
Population Normal (%) [4]: 100%
Population Pyknosed Nuclei (%) [4]: 15.55% and 14.66%
Population Tubulin-Different-Phenotype (%) [4]: 11.45% and 16.99%
Total Cell Count [4]: 238 and 191
Population Apoptotic (%) [5]: 8.33% and 10.53%
Population Fragmented Nuclei (%) [5]: 8.8% and 5.49%
Population Healthy Nuclei (%) [5]: 86.4% and 84.07%
Population Hoechst High Intensity Objects (%) [5]: 0%
Population Membrane Permeable-Phenotype (%) [5]: 0.93% and 1.96%
Population Mitochondria Different-Phenotype (%) [5]: 10.19% and 2.61%
Population Mitotic Cells (%) [5]: 91.67% and 89.47%
Population Normal (%) [5]: 100%
Population Pyknosed Nuclei (%) [5]: 4.8% and 10.44%
Total Cell Count [5]: 250 and 182
Population Apoptotic (%) [6]: 11.76% and 33.33%
Population Fragmented Nuclei (%) [6]: 10.61% and 5.58%
Population Healthy Nuclei (%) [6]: 82.45% and 88.32%
Population Hoechst High Intensity Objects (%) [6]: 0%
Population Membrane Permeable-Phenotype (%) [6]: 0% and 2.3%
Population Mitochondria Different-Phenotype (%) [6]: 9.9% and 4.02%
Population Mitotic Cells (%) [6]: 88.24% and 66.67%
Population Normal (%) [6]: 100%
Population Pyknosed Nuclei (%) [6]: 6.94% and 6.09%
Total Cell Count [6]: 245 and 197

CCN1CCN(Cc2ccc(Nc3ncc(F)c(-c4cc(F)c5nc(C)n(C(C)C)c5c4)n3)nc2)CC1.CS(=O)(=O)O
Population Apoptotic (%) [1]: 17.78% and 12.5%
Population Fragmented Nuclei (%) [1]: 19.76% and 8.1%
Population Healthy Nuclei (%) [1]: 53.29% and 72.47%
Population Hoechst High Intensity Objects (%) [1]: 0%
Population Mitochondria Different-Phenotype (%) [1]: 15.73% and 16.2%
Population Mitotic Cells (%) [1]: 82.22% and 87.5%
Population Normal (%) [1]: 100%
Population Pyknosed Nuclei (%) [1]: 26.95% and 19.43%
Population Tubulin-Different-Phenotype (%) [1]: 38.2% and 41.9%
Total Cell Count [1]: 167 and 247
Population Apoptotic (%) [2]: 22.89% and 30%
Population Fragmented Nuclei (%) [2]: 14.07% and 8.33%
Population Healthy Nuclei (%) [2]: 54.37% and 75%
Population Hoechst High Intensity Objects (%) [2]: 0%
Population Mitochondria Different-Phenotype (%) [2]: 15.38% and 7.78%
Population Mitotic Cells (%) [2]: 77.11% and 70%
Population Normal (%) [2]: 100%
Population Pyknosed Nuclei (%) [2]: 31.56% and 16.67%
Population Tubulin-Different-Phenotype (%) [2]: 68.53% and 62.59%
Total Cell Count [2]: 263 and 360
Population Apoptotic (%) [3]: 25%
Population Fragmented Nuclei (%) [3]: 16.76% and 6.88%
Population Healthy Nuclei (%) [3]: 56.76%
Population Hoechst High Intensity Objects (%) [3]: 0%
Population Mitotic Cells (%) [3]: 89.8% and 75%
Population Normal (%) [3]: 100%
Population Pyknosed Nuclei (%) [3]: 26.49% and 11.59%
Population Tubulin-Different-Phenotype (%) [3]: 43.81% and 37.78%
Total Cell Count [3]: 185 and 276
Population Apoptotic (%) [4]: 27.71% and 21.01%
Population Fragmented Nuclei (%) [4]: 11.19% and 3.61%
Population Healthy Nuclei (%) [4]: 58.84% and 63.13%
Population Hoechst High Intensity Objects (%) [4]: 0%
Population Mitochondria Different-Phenotype (%) [4]: 23.31% and 9.92%
Population Mitotic Cells (%) [4]: 72.29% and 78.99%
Population Normal (%) [4]: 100%
Population Pyknosed Nuclei (%) [4]: 29.96% and 33.25%
Population Tubulin-Different-Phenotype (%) [4]: 62.58% and 53.05%
Total Cell Count [4]: 277 and 415
Population Apoptotic (%) [5]: 23.08% and 25%
Population Fragmented Nuclei (%) [5]: 17.96% and 9.26%
Population Healthy Nuclei (%) [5]: 75.73% and 86.3%
Population Hoechst High Intensity Objects (%) [5]: 0%
Population Mitotic Cells (%) [5]: 76.92% and 75%
Population Normal (%) [5]: 100%
Population Pyknosed Nuclei (%) [5]: 6.31% and 4.44%
Population Tubulin-Different-Phenotype (%) [5]: 44.23% and 44.64%
Total Cell Count [5]: 206 and 270
Population Apoptotic (%) [6]: 38.62% and 20.77%
Population Fragmented Nuclei (%) [6]: 5.28% and 6.72%
Population Healthy Nuclei (%) [6]: 58.29% and 65.97%
Population Hoechst High Intensity Objects (%) [6]: 0%
Population Mitotic Cells (%) [6]: 61.38% and 79.23%
Population Normal (%) [6]: 100%
Population Pyknosed Nuclei (%) [6]: 36.43% and 27.31%
Population Tubulin-Different-Phenotype (%) [6]: 43.97% and 47.74%
Total Cell Count [6]: 398 and 670
